Measured values from different studies.
Each line is one published result; the experiments were not run side by side.
NPY1R: Neuropeptide Y receptor type 1 (NPY1R, Homo sapiens, UniProt P25929)
EGFR: Epidermal growth factor receptor (EGFR, Homo sapiens, UniProt P00533)
SRPK3: SRSF protein kinase 3 (SRPK3, Homo sapiens, UniProt Q9UPE1)
AVPR2: Vasopressin V2 receptor (AVPR2, Homo sapiens, UniProt P30518)
Transmembrane protease serine 6: Transmembrane protease serine 6 (Homo sapiens, UniProt Q8IU80)

CCN(CC)CCCC[C@H](NC(=O)[C@H](CC(C)C)NC(=O)[C@H](C)NC(=O)[C@H](Cc1ccccc1)NC(=O)c1ccc(C(C)(C)C)cc1)C(=O)N[C@@H](CO)C(=O)OC  inhibition (NPY1R; ligand displacement; radioligand; 10 µM): -20%
CC(C)Cn1cnc2c(N)nc3ccccc3c21  inhibition (NPY1R; ligand displacement; radioligand; 10 µM): 13%
C#Cc1n[nH]c2c(-c3cn([C@@H](C)c4ccccc4)c(=O)[nH]c3=O)cc(F)cc12  inhibition (EGFR; enzyme activity; inhibitor; 0.1 µM): 0.9%
Cn1cc(-c2cc(F)cc(N3CCn4c(cc5c4CCCC5)C3=O)c2CO)cc(Nc2ccc(N3CCN(C4COC4)CC3)cn2)c1=O  inhibition (SRPK3; enzyme activity; inhibitor; 0.1 µM): 15%
CC(C)CC(CC(=O)NO)N=[N+]=[N-] (stereo not drawn)  inhibition (Endoplasmic reticulum aminopeptidase 2 (ERAP2, Homo sapiens, UniProt Q6P179); enzyme activity; inhibitor; fluorescence; 300 µM): 21%
O=C(Nc1cccnn1)N1CCN([C@@H]2CCOc3cc(C(F)(F)F)ccc32)CC1  inhibition (AVPR2; cell-free assay; 20 µM): -4%
COc1ccc(S(=O)(=O)N2CCCCC2)cc1C  inhibition (NPY1R; ligand displacement; radioligand; 10 µM): < 30%
CN1CCN(CCCOc2ccc3occc(=O)c3c2)CC1  inhibition (Transmembrane protease serine 6; enzyme activity; inhibitor; fluorescence; 10 µM): 5%
c1ccc(C(NCCNC(c2ccccc2)c2ccccc2)c2ccccc2)cc1  inhibition (AVPR2; cell-free assay; 10 µM): 29%
COCCN(CCOC)C(=O)[C@@]12C[C@@H]1[C@@H](n1cnc3c(NC(C4CC4)C4CC4)nc(Cl)nc31)[C@H](O)[C@@H]2O  inhibition (Adenosine receptor A3 (ADORA3, Homo sapiens, UniProt P0DMS8); ligand displacement; radioligand; 10 µM): 30%
O=c1ccoc2ccc(OCCCCN3CCCCC3)cc12  inhibition (Transmembrane protease serine 6; enzyme activity; inhibitor; fluorescence; 10 µM): 12%
COCc1c(-c2cc3cc(C)cc(OC)c3s2)c2c(N)ncnn2c1CN1CCNC(=O)C1  inhibition (Serine/threonine-protein kinase Nek5 (NEK5, Homo sapiens, UniProt Q6P3R8); cell-free assay; competition with immobilised ligand; 1 µM): 90.1%
C[C@H](C(=O)N[C@H]1COc2ccccc2[C@@H]1S(C)(=O)=O)c1ccc(F)cc1  inhibition (AVPR2; cell-free assay; 10 µM): 3%
C#Cc1n[nH]c2c(-c3cn(C(C)c4ccccn4)c(=O)[nH]c3=O)cc(F)cc12 (stereo not drawn)  inhibition (EGFR; enzyme activity; inhibitor; 1 µM): -3.8%
CC(C)C[C@H](NC(=O)[C@H](Cc1ccccc1)NC(=O)c1cnccn1)B(O)O  inhibition (Neutrophil elastase (ELANE, Homo sapiens, UniProt P08246); enzyme activity; inhibitor; 33 µM): 36.1%
CN(CCN1CCC(OC(=O)Nc2ccccc2-c2ccccc2)CC1)C(=O)c1ccc(CN2CCC(C(N)=O)CC2)cc1  inhibition (Type-1 angiotensin II receptor (AGTR1, Homo sapiens, UniProt P30556); ligand displacement; radioligand; 1 µM): 3%
CN1CCN(CCOc2ccc3occc(=O)c3c2)CC1  inhibition (Transmembrane protease serine 6; enzyme activity; inhibitor; fluorescence; 10 µM): 6%
Cn1cc(-c2cccc(N3CCc4c(sc5c4CC(C)(C)C5)C3=O)c2CO)cc(Nc2ccncn2)c1=O  inhibition (SRPK3; enzyme activity; inhibitor; 1 µM): 9%
